Source: PubChem BioAssay (several laboratories)
In the library only some 9.4% were active in any assay of this set; here they are far more common.
Beta apoptosis: beta cell apoptosis inhibition; protection from apoptosis, % (concentration not given with the values); INS-1E cytokine-induced death, ATP luminescence, 48 h; percent of positive-control rescue, neutral wells zero; 300,000 compounds, 0.8% hits; AID 435005;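 active means Every replicate reaches about 75%, or at least half do and their mean reaches it too, limit read from the data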;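 further: 0% = cytokine-treated negative control wells and 100% = positive control rescue; higher means more ATP so stronger rescue from cytokine killing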
Lmaj promast: Leishmania major promastigote growth inhibition; Leishmania major promastigotes, resazurin fluorescence viability; inhibition, % at 10 µM; 200,000 compounds, 9% hits; in the data active means inhibition above about 50%;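 further: promastigotes grown with compound for 44 hours at 28 °C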
Mdm2 MdmX PPI: disrupts the human Mdm2-MdmX interaction; SaOS-2 split-luciferase Mdm2/MdmX complementation, luminescence; AID 485346; 330,000 compounds, 3% hits; inhibition, % at 8 µM;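 active means inhibition of at least 50% at 8 µM in the primary screen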
Target sequence (O15151 whole entry, looked up): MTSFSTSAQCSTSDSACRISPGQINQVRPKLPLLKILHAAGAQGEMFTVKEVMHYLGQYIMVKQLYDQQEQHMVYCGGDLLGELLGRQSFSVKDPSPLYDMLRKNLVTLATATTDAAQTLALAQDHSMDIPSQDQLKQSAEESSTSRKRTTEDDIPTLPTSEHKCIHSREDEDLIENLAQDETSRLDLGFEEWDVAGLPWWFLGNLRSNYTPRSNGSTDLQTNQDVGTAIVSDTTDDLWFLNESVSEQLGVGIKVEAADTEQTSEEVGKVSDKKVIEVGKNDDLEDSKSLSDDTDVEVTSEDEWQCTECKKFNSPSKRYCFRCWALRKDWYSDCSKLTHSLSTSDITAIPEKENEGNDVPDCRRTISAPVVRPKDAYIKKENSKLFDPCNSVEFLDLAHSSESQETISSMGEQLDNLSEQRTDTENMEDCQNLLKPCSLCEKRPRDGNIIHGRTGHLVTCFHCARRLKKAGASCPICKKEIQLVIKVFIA
Target sequence (Q00987 whole entry, looked up): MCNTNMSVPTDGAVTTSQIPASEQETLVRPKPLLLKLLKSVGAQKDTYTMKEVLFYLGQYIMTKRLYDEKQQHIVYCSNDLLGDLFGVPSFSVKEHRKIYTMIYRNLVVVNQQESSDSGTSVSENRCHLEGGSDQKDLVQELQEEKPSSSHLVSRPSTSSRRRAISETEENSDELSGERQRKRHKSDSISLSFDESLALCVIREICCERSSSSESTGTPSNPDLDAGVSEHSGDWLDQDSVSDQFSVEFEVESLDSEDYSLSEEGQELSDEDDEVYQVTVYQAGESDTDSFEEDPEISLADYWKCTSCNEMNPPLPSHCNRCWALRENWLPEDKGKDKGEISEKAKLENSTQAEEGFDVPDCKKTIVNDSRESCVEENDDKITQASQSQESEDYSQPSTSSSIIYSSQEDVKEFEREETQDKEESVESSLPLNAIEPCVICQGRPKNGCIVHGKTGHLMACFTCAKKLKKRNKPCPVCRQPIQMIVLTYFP
T cruzi repl: blocks replication of Trypanosoma cruzi; T. cruzi beta-gal in NIH3T3, luminescence, 90 h; inhibition, % (no concentration beside the values); 300,000 compounds, 1.4% hits; AID 1885;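 active means mean inhibition across valid replicates above about 55%, limit read from the data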;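 further: signal also drops with host cell toxicity which is not excluded here; 0% = plate median of DMSO wells and 100% = zero luminescence signal; higher percent means less beta-gal luminescence so fewer parasites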
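assay system = mouse NIH/3T3 fibroblasts infected with β-gal-expressing T. cruzi Tulahuen C4 | input = 5,000 NIH/3T3 host cells per well | buffer or medium = DMEM plus 2% FBS | timing = 3 h host attachment, then at least 90 h co-culture | measured by = GalScreen luminescence, 60 min | evaluation = luminescence reflecting intracellular parasite burden, expressed as percent inhibition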
CSC inhib: cancer stem cell inhibition; cancer stem cell-like cells viability, luminescence; inhibition, % at 7.5 µM; 300,000 compounds, 1.1% hits; AID 2717; in the data active means inhibition above about 75%; tested in HMLE shEcad cells
SKKanGAS inh: SKKanGAS growth inhibition | S. pyogenes SKKanGAS, kanamycin growth, BacTiter-Glo, 6 h | inhibition, % at 7.5 µM | 300,000 compounds, 1.3% hits;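 active means mean replicate score, as percent of positive control median, at least 50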;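 further: strain carries kanamycin resistance gene driven by streptokinase promoter and grows in 40 µg/ml kanamycin; loss of luminescence reflects streptokinase promoter inhibition or plain growth inhibition; 0% = median of DMSO wells and 100% = positive control at its reference dose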
Numbers without * were called inactive.

How did CCN(C1CCCCC1)S(=O)(=O)c1ccc(OC)c(C)c1 do in these assays?
Beta apoptosis: -8; Lmaj promast: 3; Mdm2 MdmX PPI: 39; T cruzi repl: 7; CSC inhib: 2; SKKanGAS inh: 12

How did CCOC(=O)CCC(=O)Nc1ncnc2c1C(c1ccccc1)c1c(ccc3ccccc13)O2 (stereo not given) do in these assays?
Beta apoptosis: -2; Mdm2 MdmX PPI: 31

How did COc1cc2nc(N3CCNCC3)nc(N)c2cc1OC do in these assays?
Beta apoptosis: -7; Lmaj promast: 3; Mdm2 MdmX PPI: 23; T cruzi repl: 32; CSC inhib: 2; SKKanGAS inh: 7

How did CC(C)(C)NC(=O)C(c1ccncc1)N(Cc1ccc(F)cc1)C(=O)c1ccc(-c2ccccc2)[nH]1 (stereo not given) do in these assays?
Beta apoptosis: 9; Lmaj promast: 99*; Mdm2 MdmX PPI: 26; T cruzi repl: 59*; CSC inhib: 8; SKKanGAS inh: 13

How did O=C(Nc1cccc(Cl)c1)O/N=C\c1ccncc1 do in these assays?
Beta apoptosis: -7; Lmaj promast: 0; Mdm2 MdmX PPI: 15; T cruzi repl: -3; CSC inhib: -5; SKKanGAS inh: 2

How did Cc1ccc(-c2nc3ccsc3c(=O)[nH]2)cc1 do in these assays?
Lmaj promast: -3; Mdm2 MdmX PPI: -53; T cruzi repl: -24; CSC inhib: -1; SKKanGAS inh: -5

Results for Cc1ccc(NC2CCCN(C(=O)c3cn(C)c4ccccc34)C2)cc1C (stereo not given) ?
Beta apoptosis: 3; Mdm2 MdmX PPI: 4; T cruzi repl: 1; CSC inhib: 7; SKKanGAS inh: 5

What do the screens show for `COc1ccc(Sc2cnn(-c3ccccc3)c(=O)c2Cl)cc1`?
Beta apoptosis: -25; Lmaj promast: 44; Mdm2 MdmX PPI: 25; T cruzi repl: -25; CSC inhib: 2; SKKanGAS inh: -4

What do the screens show for `Cc1cc(C)c2c(n1)SCC(=O)N2CC(=O)Nc1cc(F)ccc1F`?
Beta apoptosis: -12; Mdm2 MdmX PPI: -6; T cruzi repl: -2; CSC inhib: -7; SKKanGAS inh: 0

How did CC(C1CC1)N(Cc1ccccc1)C(=S)Nc1ccccc1Cl (stereo not given) do in these assays?
Beta apoptosis: -11; Lmaj promast: 24; Mdm2 MdmX PPI: 20; T cruzi repl: -18; CSC inhib: 12; SKKanGAS inh: 4

What do the screens show for `COc1cccc(NC(=S)NN=C2CCCCCC2)c1`?
Lmaj promast: 47; Mdm2 MdmX PPI: -87; T cruzi repl: 25; SKKanGAS inh: 52*

What do the screens show for `O=C(Cc1ccccc1)Nc1scc(-c2ccccc2)c1C(=O)N1CCOCC1`?
Beta apoptosis: 9; Lmaj promast: 2; Mdm2 MdmX PPI: 14; T cruzi repl: -10; CSC inhib: -13; SKKanGAS inh: 1

Results for COc1ccc(N(C(=O)c2cnsn2)C(C(=O)NC2CCCCC2)c2ccncc2)cc1 (stereo not given) ?
Beta apoptosis: 1; Lmaj promast: 58*; Mdm2 MdmX PPI: -7; T cruzi repl: 3; CSC inhib: -2; SKKanGAS inh: -1

How did c1ccc(CCn2nnnc2C(c2cccnc2)N2CCN(c3ccccc3)CC2)cc1 (stereo not given) do in these assays?
Beta apoptosis: 6; Lmaj promast: 97*; Mdm2 MdmX PPI: 4; T cruzi repl: 74*; CSC inhib: 16; SKKanGAS inh: 0

Results for Cc1cccc(N(CC(=O)NCCSCc2ccco2)S(=O)(=O)c2ccccc2)c1 ?
Beta apoptosis: 8; Lmaj promast: 61*; Mdm2 MdmX PPI: -3; T cruzi repl: 14; CSC inhib: 28; SKKanGAS inh: 15

How did C1CCC(CNc2c3c(nc4nnnn24)CCCC3)CC1 do in these assays?
Beta apoptosis: 1; Lmaj promast: 10; Mdm2 MdmX PPI: -13; T cruzi repl: 68*; CSC inhib: 7; SKKanGAS inh: 1

Results for CCOC(=O)C(=Cc1ccc(Br)cc1)C(=O)OCC ?
Beta apoptosis: 86*; T cruzi repl: 14; CSC inhib: 39; SKKanGAS inh: -7

How did Cc1ccc(NC(=S)NCC2CCN(C(C)c3ccccc3)C2)cc1C (stereo not given) do in these assays?
Beta apoptosis: -5; Lmaj promast: 82*; Mdm2 MdmX PPI: 9; T cruzi repl: inconclusive; CSC inhib: 5; SKKanGAS inh: 0

What do the screens show for `CC1(O)N(CCC(=O)Nc2cccc(F)c2)C(=O)OC12CCCCC2` (stereo not given)?
Beta apoptosis: -2; Lmaj promast: -1; Mdm2 MdmX PPI: 19; T cruzi repl: -8; CSC inhib: -10; SKKanGAS inh: -2

What do the screens show for `COC(=O)N/N=C/c1ccc(OS(=O)(=O)c2ccc(C)cc2)c(OC)c1`?
Beta apoptosis: -1; Lmaj promast: 20; Mdm2 MdmX PPI: 16; T cruzi repl: -9; CSC inhib: -5; SKKanGAS inh: -4

What do the screens show for `COc1ccc2occ(C(=O)c3coc4ccc(O)c(CN(C)C)c34)c2c1`?
Beta apoptosis: 4; Lmaj promast: 75*; Mdm2 MdmX PPI: -20; T cruzi repl: 11; CSC inhib: -3; SKKanGAS inh: 1

Results for O=S1(=O)N=C(Nc2ccc(N3CCOCC3)c(Cl)c2)c2ccccc21 ?
Beta apoptosis: 1; Lmaj promast: -2; Mdm2 MdmX PPI: -34; T cruzi repl: -6; CSC inhib: -7; SKKanGAS inh: 50*

What do the screens show for `CC1(C)Cc2c(sc3nc(-c4ccccc4)oc(=O)c23)CO1`?
Beta apoptosis: -3; Lmaj promast: -1; Mdm2 MdmX PPI: 11; T cruzi repl: -9; CSC inhib: 11; SKKanGAS inh: 0

How did CCCCNS(=O)(=O)c1ccc2nc(SCC(=O)c3ccccc3OC)[nH]c2c1 do in these assays?
Beta apoptosis: 0; Lmaj promast: 99*; Mdm2 MdmX PPI: 0; T cruzi repl: -9; CSC inhib: -3; SKKanGAS inh: -2

How did NNC(=O)c1cccc(Cn2cc(Br)c([N+](=O)[O-])n2)c1 do in these assays?
Beta apoptosis: 0; Mdm2 MdmX PPI: 23; T cruzi repl: 46; CSC inhib: 5; SKKanGAS inh: 6

What do the screens show for `COc1ccc(NC(=O)CN(C)C(=O)/C=C/c2cn(-c3ccccc3)nc2-c2ccc(F)cc2)cc1`?
Beta apoptosis: -1; Mdm2 MdmX PPI: 24; T cruzi repl: 17; CSC inhib: 8; SKKanGAS inh: 63*

How did COc1ccc(-n2c3c(cc(C#N)c2=O)C(=O)CCC3)cc1 do in these assays?
Beta apoptosis: -1; Lmaj promast: -4; Mdm2 MdmX PPI: 1; T cruzi repl: -8; CSC inhib: 1; SKKanGAS inh: -2

Results for CCOC(=O)C1=C(O)/C(=C/c2ccccn2)SC1=Nc1ccc(Cl)cc1 ?
Beta apoptosis: 9; Lmaj promast: 65*; Mdm2 MdmX PPI: 31; T cruzi repl: 10; CSC inhib: -4; SKKanGAS inh: -5

What do the screens show for `COc1cccc2cc(C(C)N(CCCN3CCOCC3)C(=S)Nc3c(C)cccc3C)oc12` (stereo not given)?
Beta apoptosis: -1; Lmaj promast: 53*; Mdm2 MdmX PPI: 20; T cruzi repl: -3; CSC inhib: -7; SKKanGAS inh: -1

Results for COc1ccc(Cl)cc1S(=O)(=O)N(C)CC(=O)NCc1ccccn1 ?
Beta apoptosis: 1; Mdm2 MdmX PPI: -17; T cruzi repl: 5; CSC inhib: -9; SKKanGAS inh: 2
